Data set [1] has as its target T1, Glutathione S-transferase A1 (Homo sapiens, UniProt P08263).
T1 sequence (P08263 whole entry): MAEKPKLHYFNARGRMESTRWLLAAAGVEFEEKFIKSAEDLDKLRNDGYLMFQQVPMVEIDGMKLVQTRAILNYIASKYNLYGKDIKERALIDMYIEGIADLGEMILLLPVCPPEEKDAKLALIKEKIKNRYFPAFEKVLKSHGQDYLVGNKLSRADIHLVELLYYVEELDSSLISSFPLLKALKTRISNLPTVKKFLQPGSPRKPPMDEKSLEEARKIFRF
Nature of the data set: Drug level in phosphate buffer assessed as GSTA1 (unknown origin)-mediated compound formation from nitric oxide release pathway treated with (Z)-3,3-dimethyl-1-(5-(4-(methylamino)benzoyloxy)-2,4-dinitrophenoxy)triaz-1-ene 2-oxide at 1 uM at pH 7.4 at 37 degC after 30 mins by LC-MS/MS analysis in presence of GSH. It is filed as ADME. The conditions noted are these: pH 7.4, 0.5 h. The gist of the method:
(§1)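 Products analysed by LC–MS. The ratio is the NO-release-pathway product over the NO-retained-pathway phenolic product.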

Data set [2] is described as follows: Drug level in phosphate buffer treated with (Z)-3,3-dimethyl-1-(5-(4-(methylamino)benzoyloxy)-2,4-dinitrophenoxy)triaz-1-ene 2-oxide at 1 uM at pH 7.4 at 37 degC after 1 to 30 mins by LC/MS-MS analysis. It is filed as physicochemical. The conditions noted are these: pH 7.4, 1 µM.
Data set [3] concerns the target T1, Glutathione S-transferase A1. Nature of the data set: Drug level in phosphate buffer assessed as GSTA1 (unknown origin)-mediated compound formation from nitric oxide retained pathway treated with (Z)-1-(2-cyano-5-(4-(methylamino)benzoyloxy)-4-nitrophenoxy)-3,3-dimethyltriaz-1-ene 2-oxide at 1 uM at pH 7.4 at 37 degC after 30 mins by LC-MS/MS analysis in presence of GSH. Conditions: pH 7.4, 0.5 h. It is filed as ADME. The gist of the method: as §1

A short description of data set [4]: Drug level in phosphate buffer treated with (Z)-1-(2-cyano-5-(4-(methylamino)benzoyloxy)-4-nitrophenoxy)-3,3-dimethyltriaz-1-ene 2-oxide at 1 uM at pH 7.4 at 37 degC after 30 secs by LC-MS analysis in presence of GSH. It is filed as physicochemical. Conditions: pH 7.4, 0.5 min.
In data set [5] the target is T2, Glutathione S-transferase P (Homo sapiens, UniProt P09211). The experiment in a line: Drug level in phosphate buffer assessed as GSTP1 (unknown origin)-mediated compound formation treated with (Z)-1-(2-cyano-5-(4-(methylamino)benzoyloxy)-4-nitrophenoxy)-3,3-dimethyltriaz-1-ene 2-oxide at 1 uM at pH 7.4 at 37 degC after 5 to 30 mins by LC-MS/MS analysis in presence of GSH. It is filed as ADME. The conditions noted are these: pH 7.4, 1 µM. The gist of the method: (§2)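 Test compound at 1 µM reacted with 4 mM GSH containing 4 nM GSTP1 in 0.1 M phosphate, pH 7.4, at 37 °C. Products identified by LC–MS traces taken at 60 s and 30 min.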

Data set [6] can be described thus: Drug level in phosphate buffer treated with (Z)-3,3-dimethyl-1-(5-(4-(methylamino)benzoyloxy)-2,4-dinitrophenoxy)triaz-1-ene 2-oxide at 1 uM at pH 7.4 at 25 degC by HPLC trapping method. It is filed as physicochemical. Conditions: pH 7.4, 1 µM.
Data set [7] deals with T1, Glutathione S-transferase A1. Nature of the data set: Drug level in phosphate buffer assessed as GSTA1 (unknown origin)-mediated compound formation from nitric oxide release pathway treated with (Z)-1-(4-cyano-5-(4-(methylamino)benzoyloxy)-2-nitrophenoxy)-3,3-dimethyltriaz-1-ene 2-oxide at 1 uM at pH 7.4 at 37 degC after 30 mins by LC-MS/MS analysis in presence of GSH. It is filed as ADME. Conditions: pH 7.4, 0.5 h. Summed up: as §1

Data set [8] can be described thus: Drug level in phosphate buffer treated with (Z)-1-(4-cyano-5-(4-(methylamino)benzoyloxy)-2-nitrophenoxy)-3,3-dimethyltriaz-1-ene 2-oxide at 1 uM at pH 7.4 at 37 degC measured for 30 mins by LC-MS/MS analysis in presence of GSH. It is filed as physicochemical. The conditions noted are these: pH 7.4, 0.5 h.
The nature of data set [9]: Drug level in phosphate buffer treated with (Z)-1-(4-cyano-5-(4-(methylamino)benzoyloxy)-2-nitrophenoxy)-3,3-dimethyltriaz-1-ene 2-oxide at 1 uM at pH 7.4 at 37 degC after 30 secs by LC-MS analysis in presence of GSH. It is filed as physicochemical. The conditions noted are these: pH 7.4, 0.5 min.
Data set [10] concerns the target T1, Glutathione S-transferase A1. Nature of the data set: Drug level in phosphate buffer assessed as GSTA1 (unknown origin)-mediated compound formation from nitric oxide retained pathway treated with (Z)-1-(4-cyano-5-(4-(methylamino)benzoyloxy)-2-nitrophenoxy)-3,3-dimethyltriaz-1-ene 2-oxide at 1 uM at pH 7.4 at 37 degC after 30 mins by LC-MS/MS analysis in presence of GSH. It is filed as ADME. The conditions noted are these: pH 7.4, 0.5 h. Summed up: as §1

Data set [11] can be described thus: Drug level in phosphate buffer treated with (Z)-3,3-dimethyl-1-(5-(4-(methylamino)benzoyloxy)-2,4-dinitrophenoxy)triaz-1-ene 2-oxide at 1 uM at pH 7.4 at 37 degC by HPLC trapping method in presence of GSH. It is filed as physicochemical. The conditions noted are these: pH 7.4, 1 µM.
A short description of data set [12]: Half life of the compound in phosphate buffer at 1 uM at pH 7.4 at 37 degC by HPLC trapping method. It is filed as ADME. Summed up: (§3)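 Hydrolysis of compound at 1 µM final in 0.1 M phosphate buffer, pH 7.4, with 0.1% DMSO, run separately at 25 °C and 37 °C. Decomposition followed by HPLC, with products confirmed by LC–MS/MS. First-order rate constants were derived by initial-rate analysis.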

Data set [13] deals with T1, Glutathione S-transferase A1. The experiment in a line: Drug metabolism in phosphate buffer assessed as ratio of GSTA1 (unknown origin)-mediated (S)-2-amino-5-((R)-1-(carboxymethylamino)-3-(5-hydroxy-2,4-dinitrophenylthio)-1-oxopropan-2-ylamino)-5-oxopentanoic acid formation from nitric oxide release pathway to GSTA1 (unknown origin)-mediated (Z)-1-(5-hydroxy-2,4-dinitrophenoxy)-3,3-dimethyltriaz-1-ene 2-oxide formation from nitric oxide retained pathway at 1 uM at pH 7.4 at 37 degC after 30 mins by LC-MS/MS analysis in presence of GSH. It is filed as ADME. The conditions noted are these: pH 7.4, 0.5 h. Summed up:
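GSTA1 (4 nM)-catalysed reaction of 1 µM compound with 4 mM GSH in 0.1 M phosphate buffer, pH 7.4, 37 °C. Products analysed by LC–MS. Value is the ratio of the NO-release-pathway product to the NO-retained-pathway phenol product.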

Data set [14] is described as follows: Stability of the compound in phosphate buffer assessed as first-order initial rate constant for hydrolysis at pH 7.4 at 25 degC by HPLC trapping method. It is filed as physicochemical.
Data set [15] can be described thus: Half life of the compound in phosphate buffer at 1 uM at pH 7.4 at 25 degC by HPLC trapping method. It is filed as ADME. Summed up: as §3
The nature of data set [16]: Stability of the compound in phosphate buffer assessed as first-order initial rate constant for hydrolysis at pH 7.4 at 37 degC by HPLC trapping method. It is filed as physicochemical.
The nature of data set [17]: Stability of the compound in phosphate buffer assessed as pseudo-first order rate constant at pH 7.4 at 37 degC by HPLC trapping method in presence of GSH. It is filed as physicochemical.
Data set [18] addresses T2, Glutathione S-transferase P. Nature of the data set: Prodrug conversion in phosphate buffer assessed as GSTP1 (unknown origin)-mediated nitric oxide release at 1 uM at pH 7.4 at 37 degC after 1 to 30 mins by LC/MS-MS analysis. It is filed as ADME. Conditions: pH 7.4, 1 µM. The gist of the method:
as §2

Each structure is given as a SMILES string.

What is called half-life is the time in which the quantity being followed falls by half.

T2 sequence (P09211 whole entry): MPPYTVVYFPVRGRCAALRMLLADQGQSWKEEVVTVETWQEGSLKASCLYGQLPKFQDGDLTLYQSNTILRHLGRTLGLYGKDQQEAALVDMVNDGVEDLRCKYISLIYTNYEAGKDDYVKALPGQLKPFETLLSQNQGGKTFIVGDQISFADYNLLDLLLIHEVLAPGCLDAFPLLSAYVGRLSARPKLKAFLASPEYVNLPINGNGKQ

As to `N[C@@H](CCC(=O)N[C@@H](CSc1cc(O)c([N+](=O)[O-])cc1[N+](=O)[O-])C(=O)NCC(=O)O)C(=O)O`, the Drug metabolism entry in [1] and in [2] was “metabolite_detected” in each case.

With `CN(C)/[N+]([O-])=N/Oc1cc(O)c([N+](=O)[O-])cc1C#N`, the Drug metabolism result in data set [3] and in [4] was “metabolite_detected” in each case.

Turning to `CN(C)/[N+]([O-])=N/Oc1cc(SC[C@H](NC(=O)CC[C@H](N)C(=O)O)C(=O)NCC(=O)O)c([N+](=O)[O-])cc1C#N`, the Drug metabolism entry in data set [4] and in data set [5] was “metabolite_detected” each time.

As to `CNc1ccc(C(=O)O)cc1`, the Drug metabolism result in [4], in [2] and in data set [6] was “metabolite_detected” each time.

For the compound `N#Cc1cc([N+](=O)[O-])c(SC[C@H](NC(=O)CC[C@H](N)C(=O)O)C(=O)NCC(=O)O)cc1O`, the Drug metabolism result in data set [7] and in data set [8] was “metabolite_detected” each time.

In the case of `CN(C)/[N+]([O-])=N/Oc1cc(O)c(C#N)cc1[N+](=O)[O-]`, the Drug metabolism result in data set [9] and in [10] was “metabolite_detected” each time.

Take `CNc1ccc(C(=O)Oc2cc(SC[C@H](NC(=O)CC[C@H](N)C(=O)O)C(=O)NCC(=O)O)c([N+](=O)[O-])cc2[N+](=O)[O-])cc1`: the Drug metabolism entry in [11] and in data set [2] was “metabolite_detected” each time.

In the case of `CNc1ccc(C(=O)Oc2cc(O/N=[N+](\[O-])N(C)C)c([N+](=O)[O-])cc2[N+](=O)[O-])cc1`, the half-life at 1 µM in data set [12] was 0.333 h; in data set [15], 2 h. The Ratio in data set [13] is 3. Further, the K is on record as 9.6 ×10⁻⁵ /s in [14], 5.7 ×10⁻⁴ /s in data set [16] and 11.8 ×10⁻³ /s in [17]. Further, the Drug metabolism entry in data set [18] was “metabolite_detected”.

These data come from ChEMBL document CHEMBL3593239, “PABA/NO lead optimization: Improved targeting of cytotoxicity to glutathione S-transferase P1-overexpressing cancer cells” (Bioorg Med Chem, 2015).
